High-throughput results deposited in PubChem BioAssay by several laboratories.
An excerpt weighted towards active compounds, which were near 2.6% of everything screened.
Scp1 inh – blocks human Scp-1 phosphatase activity | Q9GZU7 | inhibition, % at 20 µM | actives 0.88% (n = 340,000) | Recombinant Scp1, phosphopeptide, malachite green phosphate absorbance;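 active = inhibition above about 50% at 20 µM, limit read from the data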;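 also: plate controls were DMSO wells with enzyme for no effect and wells lacking enzyme for full effect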
Target sequence (Q9GZU7 76-261 limits assumed): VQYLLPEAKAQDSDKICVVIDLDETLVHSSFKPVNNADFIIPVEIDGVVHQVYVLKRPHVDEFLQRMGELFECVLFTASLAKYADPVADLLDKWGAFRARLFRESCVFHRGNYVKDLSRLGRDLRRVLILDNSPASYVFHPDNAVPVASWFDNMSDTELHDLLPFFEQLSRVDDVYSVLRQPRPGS
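System: SCP-1 catalytic domain; Reagent: Phospho 17-mer peptide substrate; Doses: one concentration, 20 µM, with 1.0% DMSO; Incubation: 45 min room-temperature reaction, 5 min colour, 30 min stabiliser; Signal: Phosphate-binding colour reagent, absorbance read at 630 nm.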
LMPTP block – LMPTP (human) inhibition | P24666 | recombinant LMPTP-A, OMFP fluorogenic substrate, fluorescence intensity | inhibition, % at 20 µM | actives 0.22% (n = 360,000) | AID 651560;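 active = compounds that cut the enzyme signal by at least half of the control window in the single-dose screen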;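 also: plate controls were DMSO wells with enzyme plus substrate for no effect and substrate without enzyme for full effect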
Target sequence (P24666 whole entry, looked up): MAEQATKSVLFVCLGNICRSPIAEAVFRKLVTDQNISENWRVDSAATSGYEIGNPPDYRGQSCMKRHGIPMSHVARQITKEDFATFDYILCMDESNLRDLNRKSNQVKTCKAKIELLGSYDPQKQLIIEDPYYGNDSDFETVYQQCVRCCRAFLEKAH
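Test system – LMPTP-A enzyme · Amount – LMPTP-A at 0.625 nM final in the reaction · Buffer or medium – Bis-Tris pH 6.0, DTT, detergent · Reagent – OMFP 400 µM · Doses – single 20 µM dose · Schedule – reaction 50 min, room temperature, dark · Detection – fluorescence intensity of OMFP turnover product · Evaluation – percent inhibition versus substrate-only and uninhibited controls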
NadD block – blocks S. aureus nicotinate mononucleotide adenylyltransferase | purified NadD enzyme, colorimetric absorbance read-out | inhibition, % at 20 µM | actives 0.78% (n = 360,000) | AID 602399; in the data active = inhibition above about 26%
rCAG RNA binder – r(CAG) repeat RNA binding. TO-PRO-1 dye displacement fluorescence. inhibition, % at 3 µM. actives 1.3% (n = 370,000). AID 651821;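 active = inhibition above the plate cutoff, the mean of all test compounds on that plate plus 3 SD, cut at about 35% in these data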;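 also: 0% = DMSO alone and 100% = 100 µM mitoxantrone as full dye displacement; higher means more dye released from RNA so lower well fluorescence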
STEP inh – STEP (human) phosphatase inhibition | recombinant STEP, OMFP fluorogenic substrate, fluorescence | actives 0.25% (n = 360,000) | P54829 | AID 588621 | inhibition, % at 20 µM;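 active = inhibition at 20 µM, scaled per plate between control wells, above about 37%, limit read from the data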;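 also: 0% = DMSO with enzyme and substrate and 100% = substrate only without enzyme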
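material = STEP tyrosine phosphatase | reagent = fluorogenic phosphatase substrate OMFP at 25 µM final | doses = single compound dose of 20 µM, 1% DMSO final | schedule = 20 min reaction, room temperature, in the dark | measured by = fluorescence, 480/540 nm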
rCAG binder conf – r(CAG) RNA repeat binding, confirmation; shares compounds with rCAG RNA binder; TO-PRO-1 dye displacement fluorescence; inhibition, % at 3 µM; actives 70% (n = 4,300); AID 652065;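 active = inhibition above a per-plate cutoff, the mean inhibition of sample wells plus 3 SD, cut at about 35% in these data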;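 also: loss of TO-PRO-1 fluorescence as compound displaces dye from 1x1 AA loop RNA; 0% = DMSO only wells and 100% = 100 µM mitoxantrone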
dCAG dye counter – DNA CAG dye complex inhibition counter-screen; shares compounds with rCAG RNA binder; d(CAG) DNA oligo TO-PRO-1 dye displacement, fluorescence; inhibition, % at 3 µM; actives 94% (n = 4,300); AID 652068;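 active = inhibition above its plate's cutoff, the mean test-well inhibition plus 3 SD, cut at about 4.8% in these data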;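 also: 0% = DNA dye mix with DMSO and 100% = 100 µM mitoxantrone; hits displace the dye from DNA and so lower well fluorescence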
dCAG dye DR – counter-screen for rCAG binders: inhibitors of DNA CAG TO-PRO-1 complex; actives 20% (n = 250); DNA CAG/GTC duplex TO-PRO-1 dye displacement fluorescence; shares compounds with rCAG RNA binder; AID 686960; IC50, µM; in the data active = IC50 below about 10 µM
The depositor's hits bear a star; i = inactive; · = no result given.

SMILES | Scp1 inh | LMPTP block | NadD block | rCAG RNA binder | STEP inh | rCAG binder conf | dCAG dye counter | others
Cc1ccc(C(=O)Nc2ccccc2C(=O)O)cc1S(=O)(=O)NC1CCCCC1 | -8 | 0 | 0 | 70* | 0 | 61* | 22*
CCN(CC)C(=O)CSc1nnc(-c2cccs2)o1 | · | · | · | -1 | · | · | ·
O=C(c1ccc(Cl)c(S(=O)(=O)N2CCOCC2)c1)N1CCN(c2ccccc2F)CC1 | -5 | 0 | 1 | -8 | 0 | · | ·
COc1cc(-c2cc(-c3ccccc3)nc(SCC(=O)O)c2C#N)cc(OC)c1OC | -22 | 1 | 1 | 41* | 1 | 50* | 17*
O=S(=O)(Nc1ccc(Cl)cc1NS(=O)(=O)c1ccccc1)c1ccccc1 | -13 | 1 | 0 | 81* | 0 | 73* | 38*
Cc1ccc(C2CCC3(CCC(=O)N3CCOC(=O)Nc3ccc(Br)cc3)CC2)cc1 (centres undefined) | · | · | · | 6 | · | · | ·
COc1ccc(CCn2c(C)cc(C(=O)COC(=O)c3cnccn3)c2C)cc1 | -10 | 3 | -1 | 2 | 2 | · | ·
CC1(C(=O)NS(=O)(=O)c2ccc3ccccc3c2)CCN1C(=O)Cc1ccc(-c2ccccc2)cc1 (centres undefined) | · | -1 | 10 | 81* | -1 | 77* | 36*
CCC1=NN2C(=N)/C(=C\c3ccc(SCc4ccco4)o3)C(=O)N=C2S1 | 44 | 42 | 19 | 65* | 17 | 56* | 20*
CC[C@]12c3[nH]c4cc(CCC(=O)N(C)C)ccc4c3CCN1C(=O)[C@@H](CC(=O)NCCC1=CCCCC1)C[C@@H]2C(=O)N1CCN(C(=O)c2ccco2)CC1 | 1 | 0 | 2 | 0 | -1 | · | ·
O=S(=O)(Nc1nc2ccccc2nc1N1CCN(c2ccccn2)CC1)c1ccc(Cl)cc1 | -1 | 1 | 8 | 54* | 0 | 64* | 31*
COCC(=O)N(Cc1ccccc1)c1ccccc1C(=O)Nc1cc(OC)ccc1OC | · | · | · | 0 | · | · | ·
O=C(CCc1ccc(S(=O)(=O)N2CCOCC2)cc1)N/N=C/c1ccc(O)c(O)c1O | 27 | 3 | 6 | 40* | 0 | 46* | 16*
CC(c1ccccc1)c1nnc(NC(=O)Nc2ccccc2F)s1 (centres undefined) | -10 | 0 | -1 | 10 | 1 | · | ·
O=C(O)C1CC(c2ccccc2)=NO1 (centres undefined) | -3 | -1 | 5 | -1 | -2 | · | ·
CC1=CC(c2ccc(Cl)cc2)n2nc(NS(=O)(=O)c3ccc(C)cc3)nc2N1 (centres undefined) | 19 | 16 | 21 | 47* | -2 | 52* | 17*
COc1ccc(/C=C2/SC(=O)N(NS(=O)(=O)c3ccccc3)C2=S)cc1OC | -6 | 0 | 0 | 69* | 4 | 58* | 23*
COC(=O)C1CN(C2CCCC2)CCS(=O)(=O)N1Cc1ccc(C)cc1 (centres undefined) | · | · | · | 2 | · | · | ·
COc1ccccc1Cc1c(-c2cccc(Cl)c2)nc2ccc(Br)cn12 | · | 1 | 2 | 38* | -1 | 22 | 4
O=C1C[C@@H](c2ccccc2)N=C2N(CC3CC3)C/C(=C/c3ccccc3)N12 | · | · | · | 4 | · | · | ·
CCOC(=O)N(C)C[C@H]1OCc2cn(nn2)CCCC(=O)N([C@@H](C)CO)C[C@@H]1C | · | · | · | 1 | · | · | ·
O=C(CSc1nc2[nH]c(=O)cc(O)c2s1)Nc1ccc(Cl)c(C(F)(F)F)c1 | 5 | -1 | 7 | 41* | 2 | 31 | 11*
COc1cc(NC(=O)C2CCCN(S(=O)(=O)c3cc(OC)ccc3OC)C2)cc(OC)c1 (centres undefined) | · | · | · | 4 | · | · | ·
COc1ccc(S(=O)(=O)NC(=O)C2(C)CCN2C(=O)Cc2ccc(-c3ccccc3)cc2)cc1 (centres undefined) | · | -1 | 4 | 46* | -3 | 44* | 16*
COc1ccc(CN(Cc2ccc(C(=O)O)cc2)C(=S)Nc2ccc(C)cc2)cc1OC | -6 | 0 | -4 | 19 | 4 | · | ·
SMILES | Scp1 inh | LMPTP block | NadD block | rCAG RNA binder | STEP inh | rCAG binder conf | dCAG dye counter | others
O=C(NNC(=S)NCCc1ccccc1)c1ccc(Br)s1 | -13 | -1 | -1 | 54* | 1 | 47* | 14* | dCAG dye DR=>30
CC(=O)N1CCN(c2ccc(NC(=O)c3ccc4ccccc4c3)cc2)CC1 | -5 | 1 | -7 | -1 | 0 | · | ·
COc1ccc(C)cc1NC(=O)c1cccc(C(=O)Nc2cc(C)ccc2OC)c1 | -11 | 2 | -8 | -3 | -2 | · | ·
COc1cc(C(=O)Nc2nnc(S(=O)(=O)N3CCCCCC3)s2)cc(OC)c1OC | -9 | 1 | 1 | 52* | -2 | 53* | 14*
COc1ccc(NC(=S)NC(=O)/C=C/c2cccs2)cc1 | -5 | 1 | 7 | -4 | 0 | · | ·
COC(=O)C1CN(Cc2cn(Cc3ccc(C)cc3)nn2)CCS(=O)(=O)N1Cc1ccccc1 (centres undefined) | · | · | · | -1 | · | · | ·
Cc1ccc(C)c(NC(=O)c2ccccc2NS(=O)(=O)c2cc([N+](=O)[O-])ccc2C)c1 | -1 | 0 | 4 | 40* | -2 | 77* | 43*
CC1(OC(=O)C2CCCC2)C(=O)C=C2C=C(c3ccsc3)OC=C2C1=O (centres undefined) | -1 | 0 | 24 | 52* | 1 | 37* | 20* | dCAG dye DR=i
Cc1ccc(NS(=O)(=O)c2cc(C(=O)Nc3cccc([N+](=O)[O-])c3)ccc2C)cc1 | -7 | 3 | 1 | 22 | 1 | · | ·
O=C(CN1C(=O)/C(=C/c2ccco2)SC1=S)Nc1ccc(C(=O)O)c(O)c1 | 50 | 43 | 8 | 93* | 64* | 85* | 53*
CCN(CC)c1nc(N)c2c(N)n(-c3ccccc3C)c(=S)c(C#N)c2c1C#N | 2 | 1 | 26 | 98* | -4 | 93* | 69*
O=C(COc1ncnc2c(Cl)cc(Cl)cc12)Nc1cc([N+](=O)[O-])ccc1Cl | 0 | -1 | 11 | 68* | -2 | 14 | 9.4*
CCOc1ccccc1Nc1nnc(SCC(=O)NC(Cc2c[nH]c3ccccc23)C(=O)O)s1 (centres undefined) | 3 | 0 | 7 | 39* | 3 | 33 | 10*
CCc1nnc(NS(=O)(=O)c2ccc(N/C=C\C(=O)c3ccc(C)cc3)cc2)s1 | -7 | -1 | 15 | 55* | 9 | 72* | 39*
CC1CCc2c(C(=O)Nc3cccc(-c4nn[nH]n4)c3)csc2C1 (centres undefined) | -2 | -1 | 1 | 65* | -1 | 46* | 13*
Cc1ccc(S(=O)(=O)NN2C(=O)/C(=C/c3ccc(F)cc3)SC2=S)cc1 | -14 | -1 | 11 | 26 | -3 | · | ·
COC(=O)[C@]12C[C@H](CC(=O)NCc3ccc(C)o3)C(=O)N(Cc3ccc(Cl)cc3Cl)C1=C[C@H](C1CCCC1)O[C@@H]2C | · | · | · | 8 | · | · | ·
O=C(O)/C=C/c1ccc(S(=O)(=O)Nc2ccc(OCc3ccccc3)cc2)cc1 | -4 | 1 | -9 | 52* | 0 | 30 | 6.8*
